Published values gathered from unrelated publications.
Cell line: HepG2
Observed: cell growth or viability

| SMILES | test | conditions | IC50 |
| --- | --- | --- | --- |
| CC[C@@]1(OC(=O)[C@@H](N)Cc2ccccc2)C(=O)OCc2c1cc1n(c2=O)Cc2cc3cc4c(cc3nc2-1)OCO4 | MTT | – | 88 nM |
| Nc1nc(-c2cccc(NC(=O)Nc3cccc(-c4c[nH]c(N)n4)c3)c2)c[nH]1 | XTT | 24 h | 850000 nM |
| CC[C@@]1(OC(=O)Cc2c(C)n(C(=O)c3ccc(Cl)cc3)c3ccc(OC)cc23)C(=O)OCc2c1cc1n(c2=O)Cc2cc3cc4c(cc3nc2-1)OCO4 | MTT | – | 32 nM |
| O=C(O)CCCc1ccc(N(CCCl)CCCl)cc1 | CCK-8 | 48 h | 15100 nM |
| Cc1c2ccncc2c(C)c2c1[nH]c1ccccc12 | MTT | 72 h | 0.45 µg/mL |
| CCC1(c2ccc(N)cc2)CCC(=O)NC1=O (centres unmarked) | CCK-8 | 48 h | > 50000 nM |
| CC[C@@]1(OC(=O)[C@H](C)N)C(=O)OCc2c1cc1n(c2=O)Cc2cc3cc4c(cc3nc2-1)OCO4 | MTT | – | 101 nM |
| N.N.[Cl][Pt][Cl] | MTT | 48 h | 14000 nM |
| Cl.O[C@]12C=C(c3nccc4c3[nH]c3ccccc34)[C@@H]3CCN(CCCC/C=C\CC1)C[C@@]31C[C@@H]3/C=C\CCCCN3[C@H]12 | neutral red | 48 h | 1.55 µg/mL |
| CC1=C(O)C(=O)C=C2C1=CC=C1[C@@]2(C)CC[C@@]2(C)[C@@H]3C[C@](C)(C(=O)OCCCn4cc(C=O)c5ccccc54)CC[C@]3(C)CC[C@]12C | MTT | 48 h | 1760 nM |
| [Cl-].[Cl-].[Co+2] | MTT | 48 h | > 150000 nM |
| COc1c2ccoc2cc2oc(=O)ccc12 | WST-1 | 48 h | 18100 nM |
| Cl.Cl.Nc1nc(-c2cc(F)cc(NC(=O)Nc3cc(F)cc(-c4c[nH]c(N)n4)c3)c2)c[nH]1 | XTT | 24 h | > 256 µg/mL |
| CC[C@@]1(OC(=O)C(C)c2cccc(C(=O)c3ccccc3)c2)C(=O)OCc2c1cc1n(c2=O)Cc2cc3cc4c(cc3nc2-1)OCO4 (some centres unmarked) | MTT | – | 364 nM |
| O=c1ccc2cc3ccoc3cc2o1 | WST-1 | 48 h | 17200 nM |
| CC[C@@]1(OC(=O)[C@@H]2CCCN2)C(=O)OCc2c1cc1n(c2=O)Cc2cc3cc4c(cc3nc2-1)OCO4 | MTT | – | 263 nM |
| CC1=C(O)C(=O)C=C2C1=CC=C1[C@@]2(C)CC[C@@]2(C)[C@@H]3C[C@](C)(C(=O)O)CC[C@]3(C)CC[C@]12C | MTT | 48 h | 1230 nM |
